The source made the active and inactive calls. No cut-off for these calls is given here.
Legend:
[1] = test system: PC-12; test: Inhibition of H202-induced apoptosis in rat PC-12 cells assessed as necrotic cells at 25 uM after 24 hrs by Annexin-V-FITC/PI-staining based flow cytometric analysis (reference value: 0.33%); type: functional; design: scale not given: the % may be the effect or the level left
Method in brief: (§1)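 PC12 cells seeded 2 × 10⁵/well for 24 h, pretreated 24 h with 12.5, 25, 50 or 100 µM compound, then given fresh medium containing 650 µM H2O2. Harvested cells washed in binding buffer, stained 5 min with Annexin V-FITC/PI, analysed by flow cytometry.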

[2] = target: T1, Nuclear factor erythroid 2-related factor 2 (Homo sapiens) (UniProt Q16236); test: Activation of Nrf2 in human HepG2-ARE-C8 cells assessed as fold change at 12.5 uM measured after 12 hrs by luciferase reporter gene assay relative to control; type: cell-based; conditions: filed as activator
T1 sequence (whole entry): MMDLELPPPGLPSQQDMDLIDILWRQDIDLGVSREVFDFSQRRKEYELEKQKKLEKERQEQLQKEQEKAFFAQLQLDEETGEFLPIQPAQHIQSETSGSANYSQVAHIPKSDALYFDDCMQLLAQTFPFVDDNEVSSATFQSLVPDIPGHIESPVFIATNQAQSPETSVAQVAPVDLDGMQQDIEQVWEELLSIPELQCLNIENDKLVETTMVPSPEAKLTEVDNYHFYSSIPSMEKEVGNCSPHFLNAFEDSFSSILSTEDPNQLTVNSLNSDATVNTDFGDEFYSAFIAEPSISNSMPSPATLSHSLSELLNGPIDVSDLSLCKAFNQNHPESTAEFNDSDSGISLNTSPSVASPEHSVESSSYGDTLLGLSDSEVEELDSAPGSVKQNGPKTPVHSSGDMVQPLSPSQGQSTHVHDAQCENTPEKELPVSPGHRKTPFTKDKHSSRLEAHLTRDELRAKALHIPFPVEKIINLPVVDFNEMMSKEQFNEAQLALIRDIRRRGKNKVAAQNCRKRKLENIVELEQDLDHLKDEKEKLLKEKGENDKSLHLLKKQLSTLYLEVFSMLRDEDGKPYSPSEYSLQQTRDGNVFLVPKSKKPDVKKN

[3] = test system: PC-12; test: Inhibition of H202-induced apoptosis in rat PC-12 cells assessed as viable cells at 100 uM after 24 hrs by Annexin-V-FITC/PI-staining based flow cytometric analysis (reference value: 52.01%); type: functional; conditions: read-out: Activity; method in brief: as §1
[4] = test system: PC-12; test: Inhibition of H202-induced apoptosis in rat PC-12 cells assessed as viable cells at 12.5 uM after 24 hrs by Annexin-V-FITC/PI-staining based flow cytometric analysis (reference value: 52.01%); type: functional; conditions: read-out: Activity; method in brief: as §1
[5] = test system: PC-12; test: Inhibition of H202-induced apoptosis in rat PC-12 cells assessed as late apoptotic cells at 100 uM after 24 hrs by Annexin-V-FITC/PI-staining based flow cytometric analysis (reference value: 32.5%); type: functional; design: scale not given: the % may be the effect or the level left; method in brief: as §1
[6] = test system: PC-12; test: Inhibition of H202-induced apoptosis in rat PC-12 cells assessed as necrotic cells at 50 uM after 24 hrs by Annexin-V-FITC/PI-staining based flow cytometric analysis (reference value: 0.33%); type: functional; design: scale not given: the % may be the effect or the level left; method in brief: as §1
[7] = test system: PC-12; test: Upregulation of HO-1 expression in rat PC-12 cell incubated for 24 hrs by Western blot analysis; type: functional
Method in brief: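 PC12 cells treated with compound for 24 h; lysates resolved by SDS-PAGE, transferred to PVDF and probed for HO-1 and NQO1; band intensities quantified densitometrically. Mean ± SD of three independent experiments.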

[8] = test system: PC-12; test: Cytotoxicity against rat PC-12 cells assessed as increase LDH content in presence of H2O2 incubated at 50 to 100 uM for 24 hrs by Lactate dehydrogenase assay; type: cell-based; conditions: pc-12, 24 h, dose 50-100 µM
Method in brief: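 PC12 cells seeded 1 × 10⁴/well for 24 h, pretreated with compound at several concentrations (12.5–100 µM range), then challenged with H2O2; LDH released into medium quantified as membrane-damage marker. Mean ± SD, three independent experiments.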

[9] = target: T2, Nuclear factor erythroid 2-related factor 2 (Rattus norvegicus) (UniProt O54968); test: Induction of Nrf2 nuclear translocation in rat PC-12 cells assessed as Nrf2 accumulation in nucleus at 25 uM measured after 4 to 8 hrs by immunofluorescence analysis; type: cell-based; conditions: filed as activator, time 4-8 hrs
T2 sequence (whole entry): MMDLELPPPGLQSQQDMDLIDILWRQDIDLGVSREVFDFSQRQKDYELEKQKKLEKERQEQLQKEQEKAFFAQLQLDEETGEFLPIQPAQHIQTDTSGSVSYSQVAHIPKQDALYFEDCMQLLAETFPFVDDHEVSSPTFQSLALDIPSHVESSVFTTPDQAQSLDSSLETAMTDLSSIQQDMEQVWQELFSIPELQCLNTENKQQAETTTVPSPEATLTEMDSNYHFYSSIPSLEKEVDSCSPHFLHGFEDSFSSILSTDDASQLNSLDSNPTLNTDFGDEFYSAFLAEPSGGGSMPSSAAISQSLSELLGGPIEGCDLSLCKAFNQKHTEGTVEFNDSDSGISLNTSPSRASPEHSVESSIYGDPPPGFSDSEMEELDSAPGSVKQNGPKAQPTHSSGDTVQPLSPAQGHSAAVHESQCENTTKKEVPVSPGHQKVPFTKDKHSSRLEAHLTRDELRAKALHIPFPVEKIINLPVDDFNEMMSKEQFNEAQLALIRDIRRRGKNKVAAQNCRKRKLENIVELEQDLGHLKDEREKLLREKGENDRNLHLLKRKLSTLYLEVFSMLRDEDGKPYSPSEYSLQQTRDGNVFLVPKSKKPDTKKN
Method in brief: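 PC12 cells exposed to 25 µM compound for 0, 4, 6 and 8 h; fixed in cold methanol (−20 °C, 20 min), anti-Nrf2 overnight, Dylight 594 secondary (1:500, 1 h), DAPI nuclear counterstain; imaged by fluorescence microscopy.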

[10] = test system: PC-12; test: Inhibition of H202-induced apoptosis in rat PC-12 cells assessed as late apoptotic cells at 25 uM after 24 hrs by Annexin-V-FITC/PI-staining based flow cytometric analysis (reference value: 32.5%); type: functional; design: scale not given: the % may be the effect or the level left; method in brief: as §1
[11] = test system: PC-12; test: Inhibition of H2O2-induced reactive oxygen species production in rat PC-12 cells assessed as ROS accumulation at 100 uM measured after pretreated for 24 hrs followed by H2O2 challenge and measured after 24 hrs by DCFH-DA probe based flow cytometry; type: functional, cell-based
Method in brief: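 PC12 cells seeded 1 × 10⁴/well, pretreated 24 h with 12.5–100 µM compound, then 300 µM H2O2 for 24 h. Rinsed, loaded with DCFH-DA (1:1000 in serum-free medium) 15 min at room temperature in the dark, washed; fluorescence read by microscopy, plate reader ([…]) and flow cytometry; three independent experiments.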

## COc1ccccc1/C=C/C=C/C(=O)N1CCCCC1
[1]
  Activity: 0.24%
[2]
  fold change (FC): 3
[3]
  viability at 100 µM: 58%
[4]
  viability at 12.5 µM: 61.4%
[5]
  Activity: 29.28%
[6]
  Activity: 0.26%
[7]
  Activity: Active
[8]
  Activity: Toxic
[9]
  Activity: Active
[10]
  Activity: 18.04%
[11]
  Activity: inactive

Reference: ChEMBL document CHEMBL4765320, “Identification and optimization of piperine analogues as neuroprotective agents for the treatment of Parkinson's disease via the activation of Nrf2/keap1 pathway” (Eur J Med Chem, 2020)
